Screening results (PubChem)
Most compounds without a hit are left out; they make up all but 2.6% or so of the library.
TAAR1 antagonist: antagonists of human TAAR1 | Q96RJ0 | inhibition, % at 3 µM | AID 624466 | CHO RD-HGA16 TAAR1, Fluo-8 calcium fluorescence, antagonist | actives 1.5% (n = 360,000);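 active = inhibition above a per-plate cutoff, the mean inhibition of test compounds on that plate plus 3 SD, cut at about 49% in these data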;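 note: 0% = DMSO plus EC80 beta-PEA response and 100% = DMSO alone without agonist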
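test system = CHO RD-HGA16 cells bearing hTAAR1 | replication = singlicate | controls = DMSO-only wells and EC80 β-PEA-stimulated wells | reagent = EC80 β-phenethylamine stimulus | read-out basis = percent inhibition of PEA-evoked calcium signal, max/basal emission ratio | schedule = seeding 17-24 h prior, 75-min 37 °C, 30-min RT dye loading | signal = kinetic Fluo-8 calcium fluorescence measurement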
TAAR1 agonist: agonists of human TAAR1; Q96RJ0; CHO RD-HGA16 TAAR1, Fluo-8 calcium fluorescence; vehicle wells 0%, saturating PEA agonist 100%; activation, % at 3 µM; actives 0.99% (n = 360,000); AID 624467;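 active = activation above the mean activation of all test compounds in the run plus 3 SD, cut at about 38% in these data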
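Repeats: no replicates (n 1) | Material: CHO-derived RD-HGA16 cells with stable Gα16 and human TAAR1 | Technique: Kinetic Fluo-8 calcium fluorescence | Schedule: 17-24 h seeding, 75 min 37 °C dye, 30 min RT | Evaluation: % activation from peak over basal fluorescence ratio, DMSO-to-PEA scaled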
Rce1 inhib: blocks yeast Ras-converting enzyme. Q03530. yeast membranes, quenched prenylated peptide cleavage fluorescence. calls only. actives 0.27% (n = 290,000). AID 2563;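 active = fall in fluorescence gain of 50% or more versus controls, with final raw signal at or below 3038400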;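 note: plate controls were neutral control wells for no effect and wells lacking membranes for full effect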
Platelet DG rel: modulates dense granule release in human platelets; inhibition, %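 (compounds screened at 7.5 µM in platelet-rich plasma)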; human platelet-rich plasma, SFLLRN dense granule ATP release, luminescence; actives 0.22% (n = 300,000);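 active = mean replicate score, as percent of positive control, at or above 50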
VLA-4 inh: inhibition in a human VLA-4 binding assay; P13612; actives 0.2% (n = 330,000); VLA-4 expressing cells, ligand binding flow cytometry; inhibition, % (about 7 µM as worked out from the volumes in the protocol); in the data active = inhibition above about 50%
Active calls of the source: *; i = inactive; . = not tested or not shown.

SMILES	TAAR1 antagonist	TAAR1 agonist	Rce1 inhib	Platelet DG rel	VLA-4 inh
C/C(=N/OC(=O)c1ccc(C)cc1)c1cccs1	-25.0	15.2	i	59.1*	8.4
CCOC(=O)c1c(NC(=O)CSc2nnc(C)s2)sc2c1CCC(C)C2 (centres undefined)	3.1	28.5	i	2.6	10.8
O=C(NC1CCCCC1)c1cccc2c1C(=O)c1ccc(N3CCCC3)cc1S2(=O)=O	59.1*	30.3	.	.	-22.7
CCC(CO)Oc1cc(NCc2ccc(C(F)(F)F)cc2)c2ncn(C(C)C)c2c1 (centres undefined)	1.5	1.1	.	.	0.9
CCOC(=O)c1ccc(NC(=O)c2nc[nH]c2C(=O)N[C@H](C)CO)cc1	-18.9	0.0	.	.	.
COc1cccc(C(=O)/C=C/Nc2ccc(NC(C)=O)cc2)c1	7.7	5.4	i	35.1	-1.5
COc1ccc(OCCN2C(=O)c3cccc(N)c3C2=O)cc1	-18.2	1.6	i	-1.3	-1.6
CCOc1ccc(OCCC(=O)N(CCOC)c2c(N)n(Cc3ccccc3)c(=O)[nH]c2=O)cc1	-14.7	1.4	.	.	.
CCNC(=O)c1cc2c(c(-c3cccc(-c4cccc(C(=O)N(C)C)c4)c3)n1)[C@H](CCO)N(S(=O)C(C)(C)C)C2 (some centres undefined)	-5.2	2.4	.	.	.
COc1ccc(/C=N/NC(=O)c2ccc3ccccc3c2)cc1OS(=O)(=O)c1ccc(NC(C)=O)cc1	74.4*	12.2	i	2.1	6.2
CCn1c(=N)n(CC(O)c2ccco2)c2ccccc21 (centres undefined)	5.0	-1.0	i	-1.5	6.9
O=C(/C=C/c1c[nH]c2ccccc12)c1cccc2ccccc12	23.3	4.2	i	-15.2	-2.6
O=C(COC(=O)c1ccccc1SCC(=O)NC1CCS(=O)(=O)C1)NC1CCS(=O)(=O)C1 (centres undefined)	-9.7	1.4	i	4.0	1.1
O=C(NCC(c1ccco1)N1CCc2ccccc2C1)c1cccc(Br)c1 (centres undefined)	-0.6	38.5*	i	-0.8	5.5
COc1ccc(OC)c(S(=O)(=O)N2CCC(C(=O)Nc3cccc(C(F)(F)F)c3)CC2)c1	52.7*	15.8	i	.	-10.5
CN(C)c1ccc(/C=C/C(=O)c2ccc(O)cc2)cc1	30.9	49.3*	.	.	.
O=C(CN1C(=O)NC2(CCCC2)C1=O)NNC(=O)c1ccc(F)cc1	-0.1	2.1	i	25.5	-6.7
O=C(Nc1ccc(Cc2nc3ccccc3s2)cc1)c1ccncc1	11.4	5.9	i	-2.1	-2.4
O=c1[nH]c2c(s1)C=Nc1ccccc1N2	19.6	2.4	i	76.7*	-9.3
O=C(c1ccc(Cl)cc1)C1CCCN(Cc2ccc(Oc3ncccn3)cc2)C1 (centres undefined)	-21.4	-0.9	i	52.1*	5.5
CS(=O)(=O)N1CCN(C(=O)c2cc(-c3cccnc3)nc3ccc(Br)cc23)CC1	45.8	18.3	.	-2.2	-8.8
Cc1ccc(NC(=O)CCC(=O)N/N=C/c2ccccc2O)cc1	-2.2	37.7*	i	-7.4	2.3
CCOC(=O)c1c2c(n(Cc3ccccc3)c1C)C(=O)C(=O)c1ccccc1-2	55.4*	2.8	.	.	.
Cc1ccc(OCCSc2nc3ncnc(N)c3[nH]2)cc1	0.6	5.4	i	-2.3	-8.8
COC(=O)[C@]12CCCCC=C1N(Cc1cccc3ccccc13)C(=O)[C@H](CC(=O)N1CCSCC1)C2	52.5*	12.0	.	.	.
SMILES	TAAR1 antagonist	TAAR1 agonist	Rce1 inhib	Platelet DG rel	VLA-4 inh
O=C(Nc1ccc(-c2nc3cccnc3s2)cc1)C1CCCO1 (centres undefined)	22.1	3.6	i	97.5*	0.0
CCOC(=O)[C@]12CCCC=C1N(Cc1ccco1)C(=O)[C@H](CC(=O)NCc1cccc3ccccc13)C2	49.6*	2.6	.	.	.
CC(=NNC(=O)c1cccc(S(=O)(=O)N2CCOCC2)c1)c1ccccc1	19.9	-0.2	.	.	33.8
Cn1c(=O)c2c(ncn2CC(=O)N/N=C/C(Br)=C/c2ccccc2)n(C)c1=O	2.0	4.8	i	-3.4	20.2
COc1cc(CNC(=O)c2cc(-c3cc(F)ccc3OCC3CCCO3)n[nH]2)cc(OC)c1 (centres undefined)	52.7*	4.8	.	.	.
Cc1ccc(C(=O)O/N=C(\N)c2ccccn2)cc1	-14.0	-0.2	i	103.7*	10.1
COCCOC(=O)c1c(C)n(C)c2ccc(OC(=O)N3CCOCC3)cc12	1.3	2.1	i	-3.6	20.3
